In ChEMBL document CHEMBL3407394, “Synthesis and in vitro anticancer activity evaluation of novel bioreversible phosphate inositol derivatives” (Eur J Med Chem, 2015):

What was measured:
[1] = Cytotoxicity against human MCF10A cells assessed as growth inhibition at 10 ug/ml after 72 hrs by MTT assay; format: cell-based, MCF-10A; conditions: read-out: GI
Method in brief: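 MCF10A cells in DMEM/F12 plus 5% horse serum, about 1000 per well, were incubated 12 h, then treated at one final well concentration diluted in DMEM (0.5% DMSO) for 72 h, 37 °C, 5% CO2. Viability was by MTT: 4 h in fresh medium, formazan dissolved in DMSO, absorbance at 570 nm, normalized to vehicle controls. Cisplatin in 1% NaCl, pH 7, was the positive control.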

HeLa [2] = assay: Cytotoxicity against human HeLa cells assessed as growth inhibition after 72 hrs by MTT assay; format: functional, cell-based
Method in brief: (§1)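 A549, HeLa and MDA-MB-231 cells were grown in DMEM with 10% FBS and 1% penicillin/streptomycin. About 1000 cells/well were seeded and left 12 h, then exposed to a dilution series in DMSO (final 0.5% DMSO) for 72 h at 37 °C, 5% CO2. MTT in fresh medium was added for 4 h, formazan dissolved in DMSO, and OD570 read. Viability was normalized to vehicle, and IC50 taken by linear regression of concentration-response curves.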

A549 [3] = assay: Cytotoxicity against human A549 cells assessed as growth inhibition after 72 hrs by MTT assay; format: functional, cell-based; conditions: A549, 72 h; method in brief: as §1
[4] = Cytotoxicity against human MCF10A cells assessed as growth inhibition after 72 hrs by MTT assay; format: cell-based; conditions: MCF-10A
Method in brief: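 MCF10A non-cancerous cells were maintained in DMEM/F12 with 5% horse serum. About 1000 cells/well were seeded and attached for 12 h, then dosed over a dilution series (DMSO vehicle, final 0.5%) for 72 h at 37 °C, 5% CO2. MTT in fresh medium ran 4 h, formazan was dissolved in DMSO and OD570 measured. Viability was relative to vehicle-treated cells, and IC50 came from linear regression of concentration-response curves.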

A549 [5] = assay: Cytotoxicity against human A549 cells assessed as growth inhibition at 10 ug/ml after 72 hrs by MTT assay; format: functional; conditions: A549, 72 h, read-out: GI
Method in brief: (§2)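 Single-concentration screen in A549, HeLa or MDA-MB-231 cells cultured in DMEM, 10% FBS, 1% penicillin/streptomycin. About 1000 cells/well were preincubated 12 h, and compound diluted in DMEM to the final well concentration (0.5% DMSO) for 72 h at 37 °C, 5% CO2. Readout was MTT 4 h, DMSO-solubilized formazan, OD570, with inhibition relative to DMSO vehicle. Cisplatin in 1% NaCl (pH 7) served as positive control.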

MDA-MB-231 [6] = assay: Cytotoxicity against human MDA-MB-231 cells assessed as growth inhibition after 72 hrs by MTT assay; format: functional, cell-based; conditions: MDA-MB-231, 72 h; method in brief: as §1
HeLa [7] = assay: Cytotoxicity against human HeLa cells assessed as growth inhibition at 10 ug/ml after 72 hrs by MTT assay; format: functional; conditions: read-out: GI; method in brief: as §2
MDA-MB-231 [8] = assay: Cytotoxicity against human MDA-MB-231 cells assessed as growth inhibition at 10 ug/ml after 72 hrs by MTT assay; format: functional; conditions: MDA-MB-231, 72 h, read-out: GI; method in brief: as §2

CC(=O)Oc1ccc(COP(=O)(OCc2ccc(OC(C)=O)cc2)OC2C(OCc3ccccc3)C3OC(C)OC(C3OCc3ccccc3)C2OCc2ccccc2)cc1 (centres undefined)
inhibition at 72 h, 10 ug/ml [1]: 98.1% | IC50 (HeLa [2]): 2.79 µM | IC50 (A549 [3]): 11.4 µM | IC50 [4]: 8.19 µM | inhibition of growth at 10 µg/mL (A549 [5]): 96.6% | IC50 (MDA-MB-231 [6]): 2.85 µM | inhibition of growth at 10 µg/mL (HeLa [7]): 100% | inhibition of growth at 10 µg/mL (MDA-MB-231 [8]): 9.5%

CC(=O)Oc1ccc(COP(=O)(OCc2ccc(OC(C)=O)cc2)OC2C3OCOC(C3OCc3ccccc3)C(OCc3ccccc3)C2OP(=O)(OCc2ccc(OC(C)=O)cc2)OCc2ccc(OC(C)=O)cc2)cc1 (centres undefined)
inhibition at 72 h, 10 ug/ml [1]: 90.4% | IC50 (HeLa [2]): 0.62 µM | IC50 (A549 [3]): 2.01 µM | IC50 [4]: 0.85 µM | inhibition of growth at 10 µg/mL (A549 [5]): 92.1% | IC50 (MDA-MB-231 [6]): 0.43 µM | inhibition of growth at 10 µg/mL (HeLa [7]): 100% | inhibition of growth at 10 µg/mL (MDA-MB-231 [8]): 86.8%

CC(=O)Oc1ccc(COP(=O)(OCc2ccc(OC(C)=O)cc2)O[C@H]2[C@@H]3OC(C)(C)O[C@H]3[C@H](OP(=O)(OCc3ccc(OC(C)=O)cc3)OCc3ccc(OC(C)=O)cc3)[C@H]3OC(C)(C)O[C@H]32)cc1
inhibition at 72 h, 10 ug/ml [1]: -10.7% | IC50 (HeLa [2]): 0.62 µM | IC50 (A549 [3]): 2.34 µM | IC50 [4]: 25.1 µM | inhibition of growth at 10 µg/mL (A549 [5]): 90.1% | IC50 (MDA-MB-231 [6]): 0.83 µM | inhibition of growth at 10 µg/mL (HeLa [7]): 100% | inhibition of growth at 10 µg/mL (MDA-MB-231 [8]): 91.8%
